Measurements published in ChEMBL document CHEMBL1821581, “Synthesis, antiproliferative activities and in vitro biological evaluation of novel benzofuransulfonamide derivatives” (Bioorg Med Chem Lett, 2011).

Legend:
HeLa = assay: Antiproliferative activity against human HeLa cells after 48 hrs by MTT assay; type: functional, cell-based
Summary of the method: (§1)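 Cells seeded at 2000/well, cultured 24 h, then exposed to compounds 48 h. MTT (10 mg/mL stock, 10 µL/well) added for 2.5 h at 37 °C; supernatant removed, DMSO added 15–20 min, absorbance read at 570 nm. IC50 reported as mean of three independent experiments.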

NCI-H460 [1] = assay: Antiproliferative activity against human NCI-H460 cells after 48 hrs by MTT assay; type: functional, cell-based; conditions: NCI-H460, 48 h; summary of the method: as §1
PC-3 = assay: Antiproliferative activity against human PC3 cells after 48 hrs by MTT assay; type: functional, cell-based; conditions: PC-3, 48 h; summary of the method: as §1
HepG2 = assay: Antiproliferative activity against human HepG2 cells after 48 hrs by MTT assay; type: functional, cell-based; conditions: HepG2, 48 h; summary of the method: as §1
NCI-H460 [2] = assay: Induction of apoptosis in human NCI-H460 cells at 10 uM after 48 hrs using annexin V-FITC and propidium iodine staining by flow cytometric analysis (reference value: 3.82%); type: functional
NCI-H460 [3] = assay: Induction of apoptosis in human NCI-H460 cells at 2.5 uM after 48 hrs using annexin V-FITC and propidium iodine staining by flow cytometric analysis (reference value: 3.82%); type: functional

SMILES	IC50 (HeLa) [µM]	IC50 (NCI-H460 [1]) [µM]	IC50 (PC-3) [µM]	IC50 (HepG2) [µM]	Activity (NCI-H460 [2]) [%]	Activity (NCI-H460 [3]) [%]
Cc1c(C(=O)c2ccccc2)oc2ccc(S(=O)(=O)Nc3ccc(F)cc3)cc12	15.4	22.6	22.1	32.2	–	–
CCOC(=O)c1oc2ccc(S(=O)(=O)Nc3ccc(F)cc3)cc2c1C	9.37	4.13	8.56	7.53	41.09	33.88
CC(=O)Nc1ccc2oc(C(=O)c3ccccc3)c(C)c2c1	> 40	> 40	> 40	> 40	–	–
Cc1c(C(=O)c2ccccc2)oc2ccc(NS(=O)(=O)c3ccc(F)cc3)cc12	10.6	34.8	38.2	24.1	–	–
Cc1c(C(=O)c2ccccc2)oc2ccc(NC(=O)c3ccc(F)cc3)cc12	18.8	15.6	13.5	31.2	–	–
CCOC(=O)c1oc2ccc(NS(=O)(=O)c3ccc(F)cc3)cc2c1C	12.2	8.89	15.9	5.68	–	–
